Assay results: article PMC7164687 (Antiviral research, 2020)
Structures can show the parent of a compound that is named as a salt.

How the values were obtained:
HBVWT^D = assay: microbe, parasite or virus in culture; format: cell-based; details: Hepatitis B virus, HepG2.2.15, read-out: anti-HBV activity IC50
HBVWT^Ce = HBVWT^Ce viremia in infected human-liver-chimeric mice; format: in vivo; details: for reduction of HBVWT^Ce DNA (viremia), day 14: 14 days, average reduction by day 14
HBVETV^R = HBVETV^R viremia in infected human-liver-chimeric mice; format: in vivo; details: for reduction of HBVETV^R viremia, day 14: 14 days, average reduction by day 14; for block of HBVETV^R viremia: once-daily peroral 1 mg/kg/day over 14 days, abstract
Summary of the method: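 uPA/SCID mice with livers repopulated by human hepatocytes, infected with recombinant ETV-resistant HBV clone (L180M/S202G/M204V). Dosing began 7–14 weeks after inoculation: test compound, ETV or saline given intragastrically at 1 mg/kg once daily for 14 days, n=2–4 per group. Serum HBV-DNA (S gene) measured by real-time PCR. Change from day 0 compared by repeated-measures ANOVA, two-tailed, uncorrected.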

HIV-1LAI = assay: microbe, parasite or virus in culture; format: cell-based; details: Human immunodeficiency virus 1, MT2, 168 h, read-out: IC50 against HIV-1LAI
PXB cells = assay: Cytotoxicity assay in PXB cells; format: cell-based; details: read-out: CC50 in PXB cells; PXB cells, continuous exposure; mean ± 1 S.D.
[1] = Cytotoxicity assay in PXB cells; format: cell-based; details: human
[2] = tested on: human DNA polymerases, α, β, and γ; details: ref Nakata et al., 2007; cited from earlier work
[3] = format: in vivo, human-liver-chimeric mice; details: 1 mg/kg/day oral, 14 days, HBV-infected mice
[4] = 1 mg/kg/day oral, average reduction by 3 days after start
[5] = CC50 in PXB cells, PXB cells, continuous exposure, mean ± 1 S.D.

N#C[C@]1(CO)O[C@@H](n2cc(F)c3c(N)ncnc32)C[C@@H]1O [CdFA, 4’-C-cyano-7-deaza-7-fluoro-2’-deoxyadenosine]
IC50 (HBVWT^D): ~0.026 µM | reduction of HBVWT^Ce DNA (viremia), day 14 (HBVWT^Ce; 1 mg/kg/day oral): 0.7 log10 copies/mL | reduction of HBVWT^Ce DNA (viremia), day 3 (HBVWT^Ce; [4]): 0.5 log10 copies/mL | block of HBVWT viremia (HBVWT^Ce; once-daily peroral 1 mg/kg/day over 14 days, abstract): 0.7 logs | reduction of HBVETV^R viremia, day 14 (HBVETV^R; 1 mg/kg/day oral): 1.2 log10 copies/mL | reduction of HBVETV^R viremia, day 3 (HBVETV^R; [4]): 0.6 log10 copies/mL | block of HBVETV^R viremia (HBVETV^R): 1.2 logs | IC50 (HIV-1LAI): 0.88 ± 0.01 µM | CC50 (PXB cells): 55.9 ± 5.7 µM

CC(C)OC(=O)[C@H](C)N[P@](=O)(CO[C@H](C)Cn1cnc2c(N)ncnc21)Oc1ccccc1 [TAF, tenofovir alafenamide]
IC50 (HIV-1LAI): 0.004 ± 0.002 µM | CC50 [1]: 5.7 ± 1.9 µM

CC(C)OC(=O)OCOP(=O)(CO[C@H](C)Cn1cnc2c(N)ncnc21)OCOC(=O)OC(C)C [TDF, tenofovir disoproxil fumarate]
IC50 (HIV-1LAI): 0.03 ± 0.01 µM | CC50 ([1]; PXB cells): 33.4 ± 10.9 µM

N#C[C@]1(CO)O[C@@H](n2cnc3c(=O)[nH]c(N)nc32)C[C@@H]1O [CdG, 4’-C-cyano-2’-deoxyguanosine]
IC50 (HIV-1LAI): 0.0006 ± 0.0001 µM | CC50 [1, 5]: 0.37 ± 0.03 µM

C#C[C@]1(CO)O[C@@H](n2cnc3c(N)nc(F)nc32)C[C@@H]1O [EFdA, 4’-ethynyl-2-fluoro-2’-deoxyadenosine]
inhibition of the activity of human DNA polymerases α, β, and γ [2]: little inhibition

Nc1ccn([C@@H]2CS[C@H](CO)O2)c(=O)n1 [3TC, lamivudine]
IC50 (HIV-1LAI): 0.66 ± 0.15 µM | CC50 [1, 5]: > 100 µM

N#C[C@]1(CO)O[C@@H](n2cnc3c(N)ncnc32)C[C@@H]1O [CdA, 4’-C-cyano-2’-deoxyadenosine]
IC50 (HIV-1LAI): 0.094 ± 0.004 µM | CC50 [1, 5]: 5.4 ± 1.5 µM

C=C1[C@H](CO)[C@@H](O)C[C@@H]1n1cnc2c(=O)[nH]c(N)nc21 [ETV, entecavir]
reduction of HBVWT^Ce DNA (viremia), day 14 (HBVWT^Ce; 1 mg/kg/day oral): 2.2 log10 copies/mL | reduction of HBVETV^R viremia, day 14 (HBVETV^R; 1 mg/kg/day oral): 0.5 log10 copies/mL | block of HBVETV^R viremia (HBVETV^R): only slightly suppressed | IC50 (HIV-1LAI): 1 ± 0.4 µM | changes in serum human albumin levels [3]: no significant differences | CC50 [1, 5]: 252 ± 37.5 µM

CC(C)(C)C(=O)OCOP(=O)(COCCn1cnc2c(N)ncnc21)OCOC(=O)C(C)(C)C [ADV, adefovir dipivoxil]
IC50 (HIV-1LAI): 0.66 ± 0.2 µM | CC50 [1, 5]: 71.5 ± 19.3 µM
